Results: ChEMBL document CHEMBL2396638, “Structure-activity relationship studies and sleep-promoting activity of novel 1-chloro-5,6,7,8-tetrahydroimidazo[1,5-a]pyrazine derivatives as dual orexin receptor antagonists. Part 2” (Bioorg Med Chem Lett, 2013)

Experiments:
[1] = target: T1, Orexin/Hypocretin receptor type 1 (Homo sapiens, UniProt O43613); test: Antagonist activity at human OX1R expressed in CHO cells assessed as inhibition of calcium mobilization by FLIPR assay; assay type: functional, cell-based
T1 sequence (O43613 whole entry): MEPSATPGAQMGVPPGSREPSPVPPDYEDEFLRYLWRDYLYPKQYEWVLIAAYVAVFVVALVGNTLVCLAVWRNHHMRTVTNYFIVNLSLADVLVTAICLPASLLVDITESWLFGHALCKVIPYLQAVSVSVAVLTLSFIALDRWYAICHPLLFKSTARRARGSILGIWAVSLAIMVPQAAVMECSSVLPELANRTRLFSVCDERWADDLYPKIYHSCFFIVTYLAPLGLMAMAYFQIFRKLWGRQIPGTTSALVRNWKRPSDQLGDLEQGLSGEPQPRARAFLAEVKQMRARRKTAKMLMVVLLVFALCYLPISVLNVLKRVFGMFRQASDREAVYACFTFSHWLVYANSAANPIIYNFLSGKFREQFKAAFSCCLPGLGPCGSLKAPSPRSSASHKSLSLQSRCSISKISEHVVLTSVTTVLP

[2] = Drug uptake in Wistar rat brain at 100 mg/kg, po after 3 hrs; assay type: ADME, organism-based; parameters: dose 100 mg/kg, route oral; details: read-out: Drug uptake
Summary of the method: (§1)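 Male Wistar rats on 12 h light/dark cycle dosed orally at 100 mg/kg in PEG-400. Plasma and brain collected from the same animal at 3 h (±5 min). Blood drawn from caudal vena cava into EDTA and centrifuged for plasma. Brain taken after cardiac perfusion with 0.9% NaCl and homogenized in one volume cold phosphate buffer pH 7.4.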

Orexin receptor type 2 = target: T2, Orexin receptor type 2 (Homo sapiens, UniProt O43614); test: Antagonist activity at human OX2R expressed in CHO cells assessed as inhibition of calcium mobilization by FLIPR assay; assay type: functional, cell-based
T2 sequence (O43614 whole entry): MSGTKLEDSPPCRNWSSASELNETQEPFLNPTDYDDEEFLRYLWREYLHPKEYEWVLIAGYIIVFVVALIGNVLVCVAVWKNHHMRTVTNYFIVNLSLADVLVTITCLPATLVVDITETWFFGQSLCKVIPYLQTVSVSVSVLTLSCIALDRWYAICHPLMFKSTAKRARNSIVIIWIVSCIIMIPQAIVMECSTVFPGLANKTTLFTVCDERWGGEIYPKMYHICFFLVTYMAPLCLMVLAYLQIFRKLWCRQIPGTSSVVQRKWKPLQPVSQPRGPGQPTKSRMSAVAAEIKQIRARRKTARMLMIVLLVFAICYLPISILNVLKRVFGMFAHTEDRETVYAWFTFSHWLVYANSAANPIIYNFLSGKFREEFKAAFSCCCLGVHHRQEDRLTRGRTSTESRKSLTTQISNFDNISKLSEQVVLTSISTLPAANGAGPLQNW
Summary of the method: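 CHO cells stably expressing human OX2R, loaded with fluo-3 AM calcium dye at 37 °C in 5% CO2, then washed. Antagonist added at varying concentrations before an approximate EC80 of orexin A. Ca2+ mobilization read by FLIPR; IC50 taken as concentration inhibiting 50% of the orexin A-induced calcium response.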

[3] = Ratio of drug level from brain to plasma in Wistar rat at 100 mg/kg, po after 3 hrs; assay type: ADME, organism-based; parameters: dose 100 mg/kg, route oral; details: read-out: BPR; summary of the method: as §1
[4] = Plasma concentration in Wistar rat at 100 mg/kg, po after 3 hrs; assay type: ADME, organism-based; parameters: dose 100 mg/kg, route oral; summary of the method: as §1
Rattus norvegicus [5] = test: Sleep-promoting activity in Wistar rat electroencephalographic model assessed as time spent in non-rapid eye movement sleep at 100 mg/kg, po measured over 12 hrs relative to total sleep time (reference value: 85.4 to 87.3%); assay type: functional
Summary of the method: (§2)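 Freely moving adult male Wistar rats carrying radiotelemetric implants recording EEG, EMG and locomotor activity in the home cage. Oral dose of 100 mg/kg in 100% PEG-400 given at the start of the dark phase. Crossover design with 12 or 16 rats per group and at least 4-day washout. Read-outs over the 12 h night versus vehicle; means ± SEM, paired t-test.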

MDR1 (human) [6] = test: Apparent permeability across basolateral to apical side in MDCK cells expressing human MDR1; assay type: ADME, cell-based, Canis lupus familiaris; details: dog
Rattus norvegicus [7] = test: Sleep-promoting activity in Wistar rat electroencephalographic model assessed as reduction of time spent in active wake at 100 mg/kg, po measured over 12 hrs relative to vehicle-treated control; assay type: functional; parameters: scale not given: the % may be the effect or the level left; summary of the method: as §2
Rattus norvegicus [8] = test: Sleep-promoting activity in Wistar rat electroencephalographic model assessed as decrease in home cage activity at 100 mg/kg, po measured over 12 hrs relative to vehicle-treated control; assay type: functional; parameters: scale not given: the % may be the effect or the level left; summary of the method: as §2
Rattus norvegicus [9] = test: Sleep-promoting activity in Wistar rat electroencephalographic model assessed as increase in time spent in rapid eye movement sleep at 100 mg/kg, po measured over 12 hrs relative to vehicle-treated control; assay type: functional; summary of the method: as §2
MDR1 (human) [10] = test: Efflux ratio of apparent permeability […] to apical side in MDCK cells expressing human MDR1; assay type: ADME, cell-based, Canis lupus familiaris; details: dog
MDR1 (human) [11] = test: Apparent permeability across apical to basolateral side in MDCK cells expressing human MDR1; assay type: ADME, cell-based, Canis lupus familiaris; details: dog
Rattus norvegicus [12] = test: Sleep-promoting activity in Wistar rat electroencephalographic model assessed as time spent in rapid eye movement sleep at 100 mg/kg, po measured over 12 hrs relative to total sleep time (reference value: 12.7 to 14.6%); assay type: functional; summary of the method: as §2
Rattus norvegicus [13] = test: Sleep-promoting activity in Wistar rat electroencephalographic model assessed as increase in time spent in non-rapid eye movement sleep at 100 mg/kg, po measured over 12 hrs relative to vehicle-treated control; assay type: functional; summary of the method: as §2

SMILES | IC50 [1] | concentration at 3 h [2] | IC50 (Orexin receptor type 2) | Kp at 3 h [3] | concentration at 3 h [4] | also measured
CNC(=O)[C@@H](c1ccccc1)N1CCn2c(C3CC3)nc(Cl)c2[C@@H]1CCc1ccc(C(F)(F)F)cc1 | 30 nM |  |  |  |  | 
CCc1nc(Cl)c2n1CCN([C@@H](C(=O)NC)c1ccccc1)[C@H]2CCc1ccc(C(F)(F)F)c(F)c1F | 17 nM | 695 nM | 14 nM | 0.1 | 6770 nM | 
CCc1nc(Cl)c2n1CCN([C@@H](C(=O)NC)c1ccccc1)[C@H]2CCc1ccc(F)c(F)c1F | 30 nM | 18 nM | 5 nM | 0.05 | 387 nM | 
CNC(=O)[C@@H](c1ccccc1)N1CCn2c(C3CC3)nc(Cl)c2[C@@H]1CCc1ccc(C(F)(F)F)cc1F | 94 nM | 338 nM | 26 nM | 0.05 | 6760 nM | 
CNC(=O)[C@@H](c1ccccc1)N1CCn2c(C3CC3)nc(Cl)c2[C@@H]1CCc1ccc(OC(F)F)c(F)c1 | 170 nM |  | 2 nM |  |  | 
CCc1nc(Cl)c2n1CCN([C@@H](C(=O)NC)c1ccccc1)[C@H]2COc1ccc(C(F)(F)F)cc1 | 431 nM |  | 9 nM |  |  | 
CCc1nc(Cl)c2n1CCN([C@@H](C(=O)NC)c1ccccc1)[C@H]2COc1cccc(C(F)(F)F)c1 | 312 nM |  | 4 nM |  |  | 
CCc1nc(Cl)c2n1CCN([C@@H](C(=O)NC)c1ccccc1)[C@H]2CCc1ccc(C#N)cc1 | 3900 nM |  | 16 nM |  |  | 
CCc1nc(Cl)c2n1CCN([C@@H](C(=O)NC)c1ccccc1)[C@H]2CCc1ccc(OC(F)F)cc1 | 74 nM |  | 1 nM |  |  | 
CCc1nc(Cl)c2n1CCN([C@@H](C(=O)NC)c1ccccc1)[C@H]2CCc1ccc(OC(F)(F)F)cc1 | 203 nM |  | 18 nM |  |  | 
CNC(=O)[C@@H](c1ccccc1)N1CCc2cc(OC)c(OC)cc2[C@@H]1CCc1ccc(C(F)(F)F)cc1 [ALMOREXANT] |  |  |  |  |  | Activity (Rattus norvegicus [5]): 85.8%; Activity (Rattus norvegicus [7]): 20%; Activity (Rattus norvegicus [8]): 43%; Activity (Rattus norvegicus [9]): 38%; Activity (Rattus norvegicus [12]): 14.2%; Activity (Rattus norvegicus [13]): 20%

Further lines, with some results ahead:

IC50 [1] | concentration at 3 h [2] | IC50 (Orexin receptor type 2) | Kp at 3 h [3] | concentration at 3 h [4] | SMILES | also measured
32 nM |  | 17 nM |  |  | CCc1nc(Cl)c2n1CCN([C@@H](C(=O)NC)c1ccccc1)[C@H]2CCc1cc(F)c(C(F)(F)F)cc1F | 
16 nM |  | 8 nM |  |  | CCc1nc(Cl)c2n1CCN([C@@H](C(=O)NC)c1ccccc1)[C@H]2CCc1cc(F)c(C(F)(F)F)c(F)c1 | 
378 nM |  | 16 nM |  |  | CCc1nc(Cl)c2n1CCN([C@@H](C(=O)NC)c1ccccc1)[C@H]2CCc1ccc(F)c(C(F)(F)F)c1 | 
16 nM | 136 nM | 9 nM | 0.07 | 1860 nM | CCc1nc(Cl)c2n1CCN([C@@H](C(=O)NC)c1ccccc1)[C@H]2CCc1cccc(C(F)(F)F)c1F | 
53 nM | 450 nM | 10 nM | 0.07 | 6800 nM | CNC(=O)[C@@H](c1ccccc1)N1CCn2c(C3CC3)nc(Cl)c2[C@@H]1CCc1ccc(C(F)(F)F)c(F)c1 | 
72 nM |  | 10 nM |  |  | CCc1nc(Cl)c2n1CCN([C@@H](C(=O)NC)c1ccccc1)[C@H]2CCc1cccc(C(F)(F)F)c1 | 
18 nM | 1220 nM | 7 nM | 0.12 | 9820 nM | CCc1nc(Cl)c2n1CCN([C@@H](C(=O)NC)c1ccccc1)[C@H]2CCc1ccc(C(F)(F)F)c(F)c1 | Activity (Rattus norvegicus [5]): 86.2%; Papp B→A (MDR1 (human) [6]): 68.8 ×10⁻⁶ cm/s; Activity (Rattus norvegicus [7]): 13%; Activity (Rattus norvegicus [8]): 36%; Activity (Rattus norvegicus [9]): 9%; efflux ratio (MDR1 (human) [10]): 35; Papp A→B (MDR1 (human) [11]): 1.98 ×10⁻⁶ cm/s; Activity (Rattus norvegicus [12]): 13.8%; Activity (Rattus norvegicus [13]): 16%
547 nM |  | 227 nM |  |  | CCc1nc(Cl)c2n1CCN([C@@H](C(=O)NC)c1ccccc1)[C@@H]2CCc1ccc(C(F)(F)F)c(F)c1 | 
20 nM | 128 nM | 18 nM | 0.08 | 1600 nM | CCc1nc(Cl)c2n1CCN([C@@H](C(=O)NC)c1ccccc1)[C@H]2CCc1ccc(C(F)(F)F)c(Cl)c1 | 
45 nM | 363 nM | 12 nM | 0.06 | 6420 nM | CCc1nc(Cl)c2n1CCN([C@@H](C(=O)NC)c1ccccc1)[C@H]2CCc1ccc(C(F)(F)F)cc1F | 
